Measurements reported in ChEMBL document CHEMBL1811909, “Synthesis and antiproliferative activity of novel 2-aryl-4-benzoyl-imidazole derivatives targeting tubulin polymerization” (Bioorg Med Chem, 2011).

Key:
[1] = system: A-375; assay: Antiproliferative activity against human A375 cells after 48 hrs by sulforhodamine B assay; assay type: functional, cell-based; settings: A-375, 48 h
[2] = Antiproliferative activity against human WM164 cells after 48 hrs by sulforhodamine B assay; assay type: functional, cell-based; settings: WM164, 48 h
[3] = system: LNCaP; assay: Antiproliferative activity against human LNCAP cells after 96 hrs by sulforhodamine B assay; assay type: functional, cell-based
[4] = system: PC-3; assay: Antiproliferative activity against human PC3 cells after 96 hrs by sulforhodamine B assay; assay type: functional, cell-based; settings: PC-3, 96 h
[5] = system: DU-145; assay: Antiproliferative activity against human DU145 cells after 96 hrs by sulforhodamine B assay; assay type: functional, cell-based; settings: DU-145, 96 h
[6] = system: PPC-1; assay: Antiproliferative activity against human PPC1 cells after 96 hrs by sulforhodamine B assay; assay type: functional, cell-based; settings: PPC-1, 96 h
[7] = organism: Bos taurus; assay: Inhibition of bovine brain tubulin polymerization after 15 mins by spectrophotometric analysis
In short: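 Bovine brain tubulin (>97% pure, 0.4 mg per assay) mixed with compound at 5, 10 or 20 µM, with 5% DMSO as vehicle control. Buffer: 80 mM PIPES, 2.0 mM MgCl2, 0.5 mM EGTA, 1 mM GTP, pH 6.9. Polymerization followed at 37 °C as absorbance at 340 nm, read every minute for 15 min.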

[8] = system: PC-3; assay: Antiproliferative activity against human PC3 cells by sulforhodamine B assay; assay type: functional, cell-based
In short: (§1)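 Prostate cancer cells grown in RPMI 1640 with 10% FBS at 37 °C, 5% CO2. Cells (1000–5000/well, by growth rate) were exposed to a range of concentrations for 96 h, in three to five replicates. Growth was read by SRB: TCA fixation, 0.4% SRB stain, absorbance at 540 nm.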

[9] = system: PC-3; assay: Antiproliferative activity against human paclitaxel-resistant PC3 cells by sulforhodamine B assay; assay type: functional, cell-based; in short: as §1
[10] = system: DU-145; assay: Antiproliferative activity against human paclitaxel-resistant DU145 cells by sulforhodamine B assay; assay type: functional, cell-based
In short: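 Prostate cancer cells grown in RPMI 1640 with 10% FBS at 37 °C, 5% CO2. Seeded at 1000–5000 cells/well depending on growth rate and exposed to a concentration series for 96 h, in three to five replicates. Cells fixed with 10% TCA and stained with 0.4% SRB, absorbance read at 540 nm.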

Molecule COc1cc(C(=O)c2c[nH]c(-c3ccc(C)cc3)n2)cc(OC)c1O has an IC50 [1] of 0.11 µM, an IC50 [2] of 0.12 µM and an IC50 [3] of 130 nM. The IC50 [4] was 0.13 µM, the IC50 [5] was 0.17 µM and the IC50 [6] was 110 nM. The inhibition [7] was “Dose-dependent effect”.
Molecule COc1cc(C(=O)c2nc3ccccc3[nH]2)cc(OC)c1OC has an IC50 [1] of over 10 µM, an IC50 [2] of over 10 µM and an IC50 [3] of over 10000 nM. The IC50 [4] was over 10 µM, the IC50 [5] was over 10 µM and the IC50 [6] was over 10000 nM. The inhibition [7] was “Dose-dependent effect”.
Work on COc1ccc2[nH]c(C(=O)c3cc(OC)c(OC)c(OC)c3)cc2c1 yielded an IC50 [1] of 0.03 µM, an IC50 [2] of 0.04 µM and an IC50 [3] of 50 nM. For the same molecule, the IC50 [4] was 0.04 µM, the IC50 [5] was 0.08 µM and the IC50 [6] was 50 nM. For the same molecule, the inhibition [7] was “Dose-dependent effect”.
Work on COc1cc(C(=O)c2cc3ccc(Cl)cc3n2C)cc(OC)c1OC yielded an IC50 [1] of 6.65 µM, an IC50 [2] of 8.08 µM and an IC50 [3] of 1040 nM. It also gave an IC50 [4] of 3.76 µM, an IC50 [5] of over 10 µM and an IC50 [6] of 4330 nM. The inhibition [7] was “Dose-dependent effect”.
With COc1cc(C(=O)c2cn(Cc3ccccc3)c(-c3ccc(C)cc3)n2)cc(OC)c1OC the IC50 [1] was 1.06 µM, the IC50 [2] was 1.17 µM and the IC50 [3] was 680 nM. It also gave an IC50 [4] of 0.47 µM, an IC50 [5] of 1.5 µM and an IC50 [6] of 780 nM. For the same molecule, the inhibition [7] was “Dose-dependent effect”.
With CC(=O)O[C@H]1C(=O)[C@@]2(C)[C@H]([C@H](OC(=O)c3ccccc3)[C@]3(O)C[C@H](OC(=O)[C@H](O)[C@@H](NC(=O)c4ccccc4)c4ccccc4)C(C)=C1C3(C)C)[C@]1(OC(C)=O)CO[C@@H]1C[C@@H]2O [PACLITAXEL] the IC50 [8] was 0.43 nM, the IC50 [9] was 188 nM and the IC50 [10] was over 3000 nM.
COc1cc(C(=O)c2cc3ccc(F)cc3[nH]2)cc(OC)c1OC gave an IC50 [1] of over 10 µM, an IC50 [2] of over 10 µM and an IC50 [3] of over 10000 nM. It also gave an IC50 [4] of over 10 µM, an IC50 [5] of over 10 µM and an IC50 [6] of over 10000 nM. The inhibition [7] was “Dose-dependent effect”.
With COc1cc(C(=O)c2cc3ccc(F)cc3n2C)cc(OC)c1OC the IC50 [1] was 5.87 µM, the IC50 [2] was 7.5 µM and the IC50 [3] was 1050 nM. The IC50 [4] was over 10 µM, the IC50 [5] was over 10 µM and the IC50 [6] was 8300 nM. For the same molecule, the inhibition [7] was “Dose-dependent effect”.
With COc1ccc2cc(C(=O)c3cc(OC)c(OC)c(OC)c3)n(S(=O)(=O)c3ccccc3)c2c1 the IC50 [1] was 8.22 µM, the IC50 [2] was over 10 µM and the IC50 [3] was over 10000 nM. For the same molecule, the IC50 [4] was 2.66 µM, the IC50 [5] was over 10 µM and the IC50 [6] was 1050 nM. The inhibition [7] was “Dose-dependent effect”.
In the case of COc1cc(C(O)(c2nc3ccccc3s2)c2nc3ccccc3s2)cc(OC)c1OC, the IC50 [1] is reported as over 10 µM, the IC50 [2] is reported as over 10 µM and the IC50 [3] is reported as over 10000 nM. The IC50 [4] was over 10 µM, the IC50 [5] was over 10 µM and the IC50 [6] was over 10000 nM. The inhibition [7] was “Dose-dependent effect”.
COc1cc(C(=O)c2nc3ccccc3s2)cc(OC)c1OC gave an IC50 [1] of over 10 µM, an IC50 [2] of over 10 µM and an IC50 [3] of over 10000 nM. It also gave an IC50 [4] of over 10 µM, an IC50 [5] of over 10 µM and an IC50 [6] of over 10000 nM. The inhibition [7] was “Dose-dependent effect”.
COc1cc(C(=O)c2cc3cc(F)ccc3[nH]2)cc(OC)c1OC showed an IC50 [1] of 2.21 µM, an IC50 [2] of 2.26 µM and an IC50 [3] of 8630 nM. The IC50 [4] was 9.16 µM, the IC50 [5] was 3.42 µM and the IC50 [6] was 1000 nM. For the same molecule, the inhibition [7] was “Dose-dependent effect”.
